Rows were chosen to be rich in hits. Some 3.5% of all compounds tested hit in one or more screens of this group.
MrgX1 agonist: agonists of human MrgX1 receptor, primary screen, HEK293 cells, Fluo-4 calcium flux; actives 0.44% (n = 310,000); Mas-related G-protein coupled receptor member X1 (Homo sapiens), Q96LB2; B-score at 10 µM; Fluo-4 calcium fluorescence, agonist mode; hits give high values;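 active = calcium response B-score plate-corrected fluorescence ratio at least 3 library SD, with starting fluorescence B-score inside 5 SD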
Target sequence (Q96LB2 whole entry, looked up): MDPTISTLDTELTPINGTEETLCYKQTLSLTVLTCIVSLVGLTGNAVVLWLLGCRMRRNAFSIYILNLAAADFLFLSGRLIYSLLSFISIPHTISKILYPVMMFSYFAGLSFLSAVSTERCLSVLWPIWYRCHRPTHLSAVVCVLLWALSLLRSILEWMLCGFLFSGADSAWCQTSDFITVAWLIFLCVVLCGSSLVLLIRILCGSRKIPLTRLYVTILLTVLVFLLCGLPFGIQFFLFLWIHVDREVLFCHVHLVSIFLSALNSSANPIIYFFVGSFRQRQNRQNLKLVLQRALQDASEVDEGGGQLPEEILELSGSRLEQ
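System: HEK293 cells stably expressing human MrgX1 receptor; Dosing: test compound in the initial addition of three; Schedule: overnight plating, then 30 min 37 °C plus 30 min room-temperature dye loading; Detection: kinetic calcium dye fluorescence, Fluo-4 NW; Controls: per-plate positive and negative controls for Z′ factor.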
MrgX1 allo act: positive allosteric modulators of MrgX1, primary screen, HEK293 cells, Fluo-4 calcium flux; Mas-related G-protein coupled receptor member X1 (Homo sapiens), Q96LB2; FDSS; hits give high values; B-score at 10 µM; actives 0.63% (n = 310,000);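 active = plate-corrected calcium response at least 3 library SD above typical, normal starting fluorescence, not activating the receptor alone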;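 also: compound read alongside a low EC10 to EC30 dose of BAM8-22 agonist; peak minus trough fluorescence over baseline measured at the second addition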
MrgX1 antag: antagonists of human MrgX1 receptor, primary screen, HEK293 cells, Fluo-4 calcium flux. BAM8-22 antagonism; hits give low values. B-score at 10 µM. actives 1.3% (n = 310,000). AID 588676, 2011;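 active = calcium-response B-score plate-corrected more than 3 library SD below zero, starting fluorescence within 5 deviations, no agonist response on first addition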;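 also: peak minus trough fluorescence over baseline after final BAM8-22 challenge near maximal dose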
RGS4 act: RGS4 potentiators or activators, primary screen, cell-based, HEK293 M3R inducible RGS4, calcium flux | B-score at 10 µM | actives 0.92% (n = 310,000) | carbachol calcium flux Fluo4; hits give low values;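 active = B-score of the integrated calcium signal more than 4 SD below the library mean, with starting fluorescence not abnormally high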;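 also: negative B-score means reduced calcium response which marks RGS4 activation or potentiation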
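test system = M3R-expressing HEK293 line, RGS4 induced by doxycycline | probe or stimulus = carbachol at ECmax as muscarinic agonist stimulus | timing = dye loading 30 min 37 °C, buffer rest 30 min RT | signal = calcium dye Fluo4 fluorescence | evaluation = B score from integrated fluorescence ratio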
RGS4 block: RGS4 inhibitors, primary screen, cell-based, HEK293 M3R inducible RGS4, calcium flux; Regulator of G-protein signaling 4 (Homo sapiens), P49798; Fluo-4 calcium flux; hits give high values; triggered by carbachol at its EC20; B-score at 10 µM; actives 0.45% (n = 310,000); AID 463165, 2010;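 active = B-score, a plate-corrected calcium signal, over three deviations above library mean, with baseline fluorescence within five deviations of library mean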;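 also: RGS4 expression induced by doxycycline in cells with stable M3 receptor; B-score is computed from the integrated fluorescence ratio over baseline after carbachol; higher B-score means a larger calcium signal and so more RGS4 inhibition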
Target sequence (P49798 whole entry, looked up): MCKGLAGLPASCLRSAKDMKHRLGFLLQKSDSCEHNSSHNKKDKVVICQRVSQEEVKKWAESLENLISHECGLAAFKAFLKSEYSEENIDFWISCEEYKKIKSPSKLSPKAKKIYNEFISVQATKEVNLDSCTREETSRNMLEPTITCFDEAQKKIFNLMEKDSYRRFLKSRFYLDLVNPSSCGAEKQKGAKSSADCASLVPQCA
Active calls of the source: *; i = inactive; · = not tested or not shown.

SMILES | MrgX1 agonist | MrgX1 allo act | MrgX1 antag | RGS4 act | RGS4 block
COCCNC(=O)C(c1c[nH]c2ccccc12)N(C(=O)c1snc(C(N)=O)c1N)c1cccc(OC)c1 (centres undefined) | i | i | i | i | i
Cc1ccc(/C=C2/C(=O)ON=C2c2ccccc2)o1 | 42.6* | i | i | i | i
CCC(C)(C)NC(=O)C(c1ccco1)N(C(=O)Cn1nnc2ccccc21)c1ccc2c(c1)OCO2 (centres undefined) | i | 8.89* | i | i | i
C#Cc1ccc([C@@H]2C=C(C(=O)N3CCN(Cc4ccc5c(c4)OCO5)CC3)O[C@H](OCCCCO)C2)cc1 | i | i | i | i | i
Cc1ccc(Nc2c(-c3ccc(C)o3)nc3ncccn23)cc1 | i | i | i | i | i
Cc1ccccc1NC(=O)CSc1nnc(C2CC2)n1CC1CCCO1 (centres undefined) | i | i | i | i | i
C/C(CCc1oc2ccccc2c1-c1ccc(C)o1)=N/O | 28.3* | i | i | i | i
COc1cc(N2CCCC2)c(OC)cc1/C=C(/C#N)c1ccc(F)cc1 | i | i | -4.93* | i | i
CCn1ccnc1CN1CCc2c([nH]c3ccccc23)C1C1CCCCC1 (centres undefined) | i | i | i | -7.57* | i
CC(=O)Nc1cccc(NC(=O)CSc2ncc(-c3ccc(Cl)cc3)n2Cc2ccco2)c1 | i | i | i | -8.6* | i
Cc1ccc2c(CN(C)Cc3cccc(Cl)c3)cc(=O)oc2c1C | i | i | i | i | i
Cc1ccc(NC(=O)NCC2CC2(Cl)Cl)cc1 (centres undefined) | i | i | i | i | i
CCN(CC)c1ccc(NC(=O)COc2ccc(N(C)S(=O)(=O)c3cccs3)cc2)cc1 | i | 7.95* | i | i | i
Cc1ccc(C(=O)CCS(=O)(=O)c2ccc(Br)cc2)cc1 | i | i | i | i | i
COn1c(SC(C)C)nc2ccccc2c1=O | i | 9.21* | i | i | i
Clc1ccc(CN2CCc3c([nH]c4ccccc34)C2)cc1Cl | i | i | -4.64* | i | i
Cc1ccc(S(=O)(=O)NNC(=O)NC23CC4CC(CC(C4)C2)C3)cc1 | 28.1* | i | i | i | i
CCCCN(C)S(=O)(=O)c1ccc(C(=O)Nc2nnc(-c3cccs3)o2)cc1 | 30.9* | i | i | i | i
O=C(Nc1nonc1NC(=O)c1cccs1)c1cccs1 | i | i | i | i | i
Cc1nn(-c2ccccc2)c(C)c1/C=N/NC(=O)c1cc(-c2ccc(Cl)s2)[nH]n1 | i | i | i | -7.77* | i
CCN(CC)S(=O)(=O)c1ccc(N2CCN(S(=O)(=O)c3ccccc3C#N)CC2)nc1 | i | i | -4.99* | · | ·
O=C(COC(=O)/C=C/c1cn(-c2ccccc2)nc1-c1ccc2c(c1)OCCO2)NC1CCS(=O)(=O)C1 (centres undefined) | i | i | i | -8.5* | i
Cc1ccc(NC(=O)c2cc(-c3cccc(O)c3)on2)cc1C | i | i | i | i | i
Cc1c(C(=O)N/N=C/c2ccoc2)cccc1[N+](=O)[O-] | i | i | i | i | i
CCNCc1nc2cc(Cl)ccc2c(=O)[nH]1 | i | i | i | i | i
SMILES | MrgX1 agonist | MrgX1 allo act | MrgX1 antag | RGS4 act | RGS4 block
O=C(C1CCN(c2nnc(-n3cccc3)s2)CC1)N1CCN(Cc2ccc3c(c2)OCO3)CC1 | i | i | i | i | i
COc1ccc(-c2nn(-c3ccccc3)cc2/C=N/N=C(N)N)cc1OC | 44.4* | i | i | i | i
CCC(C)N(C(=O)COc1ccccc1C(=O)NCc1ccccc1)C1CCS(=O)(=O)C1 (centres undefined) | i | i | -6.16* | i | i
Cc1cc(C(=O)NNS(=O)(=O)c2ccc(C(C)(C)C)cc2)nn1C(C)(C)C | i | 9.82* | i | i | i
O=C(CN(C(=O)CCC(=O)Nc1nccs1)c1cccc(F)c1)NCCc1ccccc1 | i | i | i | i | i
C/C(=N\OCc1nc2ccccc2c(=O)n1/N=C/c1cc(C)cc([N+](=O)[O-])c1O)c1ccccc1 | i | i | i | i | i
O=C(NC(=S)Nc1ccccn1)c1cncc(Br)c1 | i | i | i | i | i
COc1cc2nc(SCc3c(C)noc3C)n(CCC3=CCCCC3)c(=O)c2cc1OC | i | i | i | -8.22* | i
O=S(=O)(/C(=C/c1ccc(C(F)(F)F)cc1)c1nc2ccccc2[nH]1)c1ccccc1 | i | i | i | i | 22.2*
COc1ccc(-c2cnnc(N/N=C/c3ccc(O)cc3)n2)cc1 | i | i | i | i | i
O=C(c1ccc(Cl)cc1)N1CCOc2ccccc21 | i | i | i | i | i
CCOC(=O)C1CCN(C(=O)NS(=O)(=O)c2ccc(C)cc2)CC1 | i | i | i | i | i
COC(=O)c1sc(-c2ccc(Cl)cc2)cc1NC(=O)c1ccccc1C(=O)O | i | i | i | i | i
COc1ccc(-c2csc(NC(=O)c3ccc(OCC(=O)N4CCOCC4)c(OC)c3)n2)cc1OC | i | i | i | -8.79* | i
CN(C)c1nccc(N(Cc2ccccc2)Cc2ccccc2)c1C#N | i | i | i | -7.02* | i
CCCOc1ccc(NC(=O)CCC(=O)NC(C)c2ccccc2)cc1 (centres undefined) | i | i | i | i | i
CCCCOc1ccc(C(O)(CC)CCN2CCOCC2)cc1 (centres undefined) | i | i | -6.33* | i | i
CCN(CC)CCN1c2ccccc2Sc2ccccc21 | i | i | i | -7.09* | i
C#CCOCCOCCOCCNc1nc(N2CCN(C(=O)[C@H](CCCCN)n3cc(C(N)CO)nn3)CC2)nc(N2CCN(C(=O)[C@H](CCC(=O)O)n3cc(C(N)[C@H](C)CC)nn3)CC2)n1 (some centres undefined) | i | i | -4.53* | i | i
CCOc1cc2[nH]c(=O)n(CCCC(=O)N(C)Cc3ccccc3)c(=O)c2cc1OCC | i | 7.92* | i | i | i
COc1cc(OC)cc(-c2nnc(Sc3ccc(C=O)cc3[N+](=O)[O-])o2)c1 | i | i | -4.51* | i | 7.18*
CC(=O)c1ccc(S(=O)(=O)NCCc2csc(-c3cccnc3)n2)cc1 | i | i | i | i | i

Source: PubChem BioAssay
